Results of several laboratories.
Lines come from different studies, so protocols differ.
Organism: Staphylococcus aureus
Read-out: microbial growth

Cc1ccc2nc(-c3ccc(F)cc3)[nH]c2c1  MIC (broth dilution; ATCC29213 MSSA): 64 µg/mL
C/C=C(\C)c1cc(OC(=O)c2c(C)c(Cl)c(O)c(Cl)c2O)c(C)c(O)c1C(=O)O  MIC (broth dilution; CCARM3090): 64 µg/mL
O=C(CCc1cc(O)c(O)c(O)c1)NCCCCCCCC[P+](c1ccccc1)(c1ccccc1)c1ccccc1.[Br-]  MIC (broth dilution; ATCC43300 MRSA; 18 h): 8 µg/mL
CO[C@H]1/C=C/O[C@@]2(C)Oc3c(C)c(O)c4c(O)c(c(/C=N/N5CCN(C)CC5)c(O)c4c3C2=O)NC(=O)/C(C)=C\C=C\[C@H](C)[C@H](O)[C@@H](C)[C@@H](O)[C@@H](C)[C@H](OC(C)=O)[C@@H]1C  MIC (NCTC8325): 0.009 to 0.018 µM
Fc1ccccc1NCc1ccc(Oc2ccccn2)cc1  MIC: 1.6 µg/mL
Cc1ccc(C)n1-c1ccc(C(=O)NNC=O)cc1  MIC (broth dilution; ATCC11632; 18 h): 16 µg/mL
CN(C)c1ccc(-c2ccc3cc4c(c(O)c3c2)C(=O)C2=C(O)[C@]3(O)C(=O)C(C(N)=O)=C(O)[C@@H](N(C)C)[C@@H]3C[C@@H]2C4)cc1  MIC (broth dilution; ATCC29213): 32 µg/mL
C/C=C(\C)c1cc(O)c(C)c(OC(=O)c2c(C)cc(O)c(Cl)c2O)c1  MIC (broth dilution; 16162): 8 µg/mL
CCCCCCCCCC(=O)Oc1c(C)c(O)c(C(=O)/C=C/c2ccccc2)c(OC)c1C  MIC (broth dilution; ATCC25923): > 5000 µg/mL
C=CCn1c(-c2ccc(Cl)cc2)nc2ccc(C)cc21  MIC (broth dilution; ATCC29213 MSSA): 32 µg/mL
CC[C@H]1OC(=O)[C@H](C)[C@@H](O[C@H]2C[C@@](C)(OC)[C@@H](O)[C@H](C)O2)[C@H](C)[C@@H](O[C@@H]2O[C@H](C)C[C@H](N(C)C)[C@H]2O)[C@](C)(O)C[C@@H](C)C(=O)[C@H](C)[C@@H](O)[C@]1(C)O  MIC (129; clinical isolate): > 100 µM
O=C(CCCCCC[P+](c1ccccc1)(c1ccccc1)c1ccccc1)Nc1ccc(O)c(O)c1.[Br-]  MIC (broth dilution; ATCC43300 MRSA; 18 h): > 32 µg/mL
COc1cc2/c(=N/c3ccc(Br)cc3F)nc[nH]c2cc1OCC1CCN(C)CC1  MIC (NCTC8325): > 30 µM
O=C(O)c1cn(C2CC2)c2cc(N3CCNCC3)c(F)cc2c1=O  MIC (broth dilution; 24 h): 9.43 µM
CCn1cc(C(=O)O)c(=O)c2cc(F)c(N3CCNCC3)cc21  MIC (broth dilution; ATCC6538): 2 µM
COc1ccc(C(=O)O)cc1NC(=O)/C=C/c1ccc(-c2ccccc2C)cc1  MIC: 64 µg/mL
Clc1ccc(Cn2c(-c3ccc(Cl)cc3)nc3ccccc32)cc1  MIC (broth dilution; ATCC29213 MSSA): 8 µg/mL
NC[C@@H]1O[C@H](O[C@H]2[C@@H](O)[C@H](O[C@@H]3[C@@H](O)[C@H](N)C[C@H](N)[C@H]3O[C@H]3O[C@H](CN)[C@@H](O)[C@H](O)[C@H]3N)O[C@@H]2CO)[C@H](N)[C@@H](O)[C@@H]1O  MIC (NEWMAN): 5 to 10 µg/mL
Cc1cc(=O)[nH]n1C(=O)c1ccc(-n2c(C)ccc2C)cc1  MIC (broth dilution; ATCC11632; 18 h): 125 µg/mL
CC(C)Oc1c(NC(=O)c2ccc(NC(=O)[C@H](CC(N)=O)NC(=O)c3ccc(NC(=O)CCc4ccc(C#N)cc4)cc3)cc2)ccc(C(=O)Nc2ccc(C(=O)O)cc2)c1O  MIC (ATCC29213): > 64 µg/mL
CS(=O)(=O)CCNCc1ccc(-c2ccc3ncnc(Nc4ccc(OCc5cccc(F)c5)c(Cl)c4)c3c2)o1  MIC (NCTC8325): > 30 µM
CSc1ccc(-c2nc3ccc(C)cc3n2Cc2ccccc2)cc1  MIC (broth dilution; ATCC29213 MSSA): 128 µg/mL
NC[C@H]1O[C@H](O[C@H]2[C@H](O)[C@@H](O[C@H]3O[C@H](CO)[C@@H](O)[C@H](N)[C@H]3O)[C@H](N)C[C@@H]2N)[C@H](N)C[C@@H]1O  MIC (156; clinical isolate): 12.5 µM
CC1(C)S[C@@H]2[C@H](NC(=O)[C@H](N)c3ccccc3)C(=O)N2[C@H]1C(=O)O  MIC (broth dilution; 16162): 16 µg/mL
O=C(O)c1cccc2ccccc12  MIC: > 128 µg/mL
CC1(C)S[C@@H]2[C@H](NC(=O)[C@H](N)c3ccccc3)C(=O)N2[C@H]1C(=O)O  MIC (broth dilution; ATCCBAA44): 16 µg/mL
CNc1cccc2cc(C(=O)NCc3ccc(C(=O)O)cc3)c(=O)[nH]c12  MIC (ATCC29213): > 64 µg/mL
O=C(O)CN1C(=O)/C(=C/c2ccc(-c3ccc(N(c4ccccc4)c4ccccc4)cc3)c3ccccc23)SC1=S  MIC (broth dilution; ATCC6538): 1000 µg/mL
CC(C)Oc1c(NC(=O)c2ccc(NC(=O)[C@H](CC(N)=O)NC(=O)c3cccc(-c4cccc(C#N)c4)c3)cc2)ccc(C(=O)Nc2ccc(C(=O)O)cc2)c1O  MIC (ATCC29213): > 64 µg/mL
Clc1ccc(-c2nc3ccccc3[nH]2)c(Cl)c1  MIC (broth dilution; ATCC29213 MSSA): 128 µg/mL
O=C1NC(=S)N/C1=C\c1ccc(-c2ccc(N(c3ccccc3)c3ccccc3)cc2)c2ccccc12  MIC (broth dilution; ATCC25923): > 1000 µg/mL
O=[N+]([O-])c1ccc(-c2nc3ccccc3n2Cc2ccccc2)cc1  MIC (broth dilution; ATCC29213 MSSA): 4 µg/mL
CC(C)Oc1c(NC(=O)c2ccc(NC(=O)[C@H](CC(N)=O)NC(=O)c3ccc(NC(=O)c4ccc(C#N)cc4)cc3)cc2)ccc(C(=O)Nc2ccc(C(=O)O)cc2)c1O  MIC (ATCC29213): 0.25 µg/mL
C#CCCC1(CCNC(=O)c2cc(Oc3ccc(NC(=O)Nc4ccc(Cl)c(C(F)(F)F)c4)cc3)ccn2)N=N1  MIC (NCTC8325; 24 h): 10 µM
C/C=C(\C)c1cc(O)c(C)c(OC(=O)c2c(C)c(Cl)c(O)c(Cl)c2O)c1  MIC (broth dilution; 6917): 8 µg/mL
O=C(O)CN1C(=O)/C(=C/c2c3ccccc3c(-c3ccc(N(c4ccccc4)c4ccccc4)cc3)c3ccccc23)NC1=S  MIC (broth dilution; ATCC43300): > 1000 µg/mL
C[C@@H](Oc1cc(-n2cnc3ccc(CN4CCN(C)CC4)cc32)sc1C(N)=O)c1ccccc1C(F)(F)F  MIC (NCTC8325): > 30 µM
O=C(O)CN1C(=O)/C(=C/c2c3ccccc3c(-c3ccc(N(c4ccccc4)c4ccccc4)cc3)c3ccccc23)SC1=S  MIC (broth dilution; ATCC43300): > 1000 µg/mL
CC(C)Oc1c(NC(=O)c2ccc(NC(=O)[C@H](CC(N)=O)NC(=O)c3cccc(NC(=O)c4ccc(C#N)cc4)c3)cc2)ccc(C(=O)Nc2ccc(C(=O)O)cc2)c1O  MIC (ATCC29213): > 64 µg/mL
CC(=O)NC[C@H]1CN(c2ccc(N3CCOCC3)c(F)c2)C(=O)O1  MIC (broth dilution; MRSA NRS384 USA300; drug-resistant strain): 2 µg/mL
Cc1ccc2nc(-c3cccnc3)[nH]c2c1  MIC (broth dilution; ATCC29213 MSSA): 64 µg/mL
COc1ccc2c(c1)CCc1c(C(=O)NCCc3nc4cc(C)ccc4[nH]3)n[nH]c1-2  MIC: > 128 µg/mL
O=C1NN=C(N=Cc2ccc(O)cc2O)C1=NNn1c(-c2ccccc2)nc2ccccc2c1=O  MIC (broth dilution; 24 h): 107 µM
O=C(Nc1ccc2c(c1)OC(F)(F)O2)NC12CC3CC(CC(C3)C1)C2  MIC (NCTC8325): > 100 µM
CCCCCCCCCCCC(=O)Oc1c(C)c(O)c(C(=O)/C=C/c2ccccc2)c(OC)c1C  MIC (broth dilution; ATCC25923): 5000 µg/mL
O=C(Nc1cccc(NC(=O)Nc2ccc(Cl)c(C(F)(F)F)c2)c1)Nc1ccc(Cl)c(C(F)(F)F)c1  MIC (NCTC8325; 24 h): 1 µM
CC(C)Oc1c(NC(=O)c2ccc(NC(=O)[C@H](CC(N)=O)NC(=O)c3ccc(NC(=O)c4ccc(NC(=O)c5ccc([N+](=O)[O-])cc5)cc4)cc3)cc2)ccc(C(=O)Nc2ccc(C(=O)O)cc2)c1O  MIC (ATCC29213): > 64 µg/mL
CN[C@H](CC(C)C)C(=O)N[C@H]1C(=O)N[C@@H](CC(N)=O)C(=O)N[C@H]2C(=O)N[C@H]3C(=O)N[C@H](C(=O)N[C@H](C(=O)O)c4cc(O)cc(O)c4-c4cc3ccc4O)[C@H](O)c3ccc(c(Cl)c3)Oc3cc2cc(c3O[C@@H]2O[C@H](CO)[C@@H](O)[C@H](O)[C@H]2O[C@H]2C[C@](C)(N)[C@H](O)[C@H](C)O2)Oc2ccc(cc2Cl)[C@H]1O  MIC (broth dilution; 745524): 1 µg/mL
O=C1NC(=S)S/C1=C\c1c2ccccc2c(-c2ccc(N(c3ccccc3)c3ccccc3)cc2)c2ccccc12  MIC (broth dilution; ATCC6538): > 1000 µg/mL
CC(C)(O/N=C(\C(=O)N[C@@H]1C(=O)N2C(C(=O)[O-])=C(C[n+]3ccccc3)CS[C@H]12)c1csc(N)n1)C(=O)O  MIC (broth dilution; MRSA; 18 h; clinical isolate): 64 µg/mL
CCCCCCC#Cc1cncc(-c2nnc(SCc3ccc([N+](=O)[O-])o3)n2C2CC2)c1  MIC (MRSA; drug-resistant strain): ≥ 20 µg/mL
C=CCn1c(-c2ccc(Cl)cc2)nc2ccccc21  MIC (broth dilution; ATCC29213 MSSA): 64 µg/mL
O=C(O)c1cc(Br)c(O)c(Br)c1  MIC: > 128 µg/mL
Cc1ccc(NCc2ccc(Oc3ccccn3)cc2)cc1  MIC: 1.8 µg/mL
Clc1ccc(C2(c3ccc(-c4cn[nH]c4)cc3)CCNCC2)cc1  MIC (NCTC8325): > 30 µM
CN[C@H](CC(C)C)C(=O)N[C@H]1C(=O)N[C@@H](CC(N)=O)C(=O)N[C@H]2C(=O)N[C@H]3C(=O)N[C@H](C(=O)N[C@H](C(=O)O)c4cc(O)cc(O)c4-c4cc3ccc4O)[C@H](O)c3ccc(c(Cl)c3)Oc3cc2cc(c3O[C@@H]2O[C@H](CO)[C@@H](O)[C@H](O)[C@H]2O[C@H]2C[C@](C)(N)[C@H](O)[C@H](C)O2)Oc2ccc(cc2Cl)[C@H]1O  MIC (broth dilution; ATCC25923): 0.98 µg/mL
CC(C)Oc1c(NC(=O)c2ccc(NC(=O)[C@H](CC(N)=O)NC(=O)c3ccc(NC(=O)c4ccc([N+](=O)[O-])cc4)cc3)cc2)ccc(C(=O)Nc2ccc(C(=O)O)c(F)c2)c1O  MIC (ATCC29213): 2 µg/mL
O=C(Nc1ccccc1F)c1ccccc1O  MIC (broth dilution; ATCC29213): 32 µg/mL
